The source of these data is BindingDB's records for doi:10.1016/j.bmc.2012.09.049 (University of Copenhagen, 2012).

For experiment [1], the target named is Excitatory amino acid transporter 2 (Homo sapiens, UniProt P43004). The experiment can be described thus: Inhibition of [3H]-D-aspartate uptake at human EAAT2 expressed in HEK293 cells after 6 mins by scintillation counting. In outline: (§1)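 Each transporter subtype stably expressed in its own HEK293 cell line. Inhibitor potency measured as block of [³H]-D-aspartate uptake into these cells and reported as IC₅₀ values.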
Excitatory amino acid transporter 2, sequence (P43004 whole entry): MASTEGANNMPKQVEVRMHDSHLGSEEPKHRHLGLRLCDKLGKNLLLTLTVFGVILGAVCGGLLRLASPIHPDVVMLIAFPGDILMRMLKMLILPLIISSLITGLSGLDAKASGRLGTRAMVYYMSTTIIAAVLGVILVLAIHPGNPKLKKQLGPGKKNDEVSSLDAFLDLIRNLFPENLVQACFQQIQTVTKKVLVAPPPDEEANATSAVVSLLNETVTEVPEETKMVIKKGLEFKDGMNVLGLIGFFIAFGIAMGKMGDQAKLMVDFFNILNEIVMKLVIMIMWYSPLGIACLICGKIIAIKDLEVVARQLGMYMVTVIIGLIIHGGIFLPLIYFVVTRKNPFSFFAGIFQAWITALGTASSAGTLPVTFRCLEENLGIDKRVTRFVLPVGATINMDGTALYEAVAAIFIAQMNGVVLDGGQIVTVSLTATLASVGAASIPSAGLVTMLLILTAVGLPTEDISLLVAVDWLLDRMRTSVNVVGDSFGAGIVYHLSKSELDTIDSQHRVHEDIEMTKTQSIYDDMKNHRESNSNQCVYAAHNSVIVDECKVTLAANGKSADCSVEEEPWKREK

Experiment [2] deals with Excitatory amino acid transporter 1 (Homo sapiens, UniProt P43003). The experiment can be described thus: Inhibition of [3H]-D-aspartate uptake at human EAAT1 expressed in HEK293 cells after 6 mins by scintillation counting. In outline: as §1
Excitatory amino acid transporter 1, sequence (P43003 whole entry): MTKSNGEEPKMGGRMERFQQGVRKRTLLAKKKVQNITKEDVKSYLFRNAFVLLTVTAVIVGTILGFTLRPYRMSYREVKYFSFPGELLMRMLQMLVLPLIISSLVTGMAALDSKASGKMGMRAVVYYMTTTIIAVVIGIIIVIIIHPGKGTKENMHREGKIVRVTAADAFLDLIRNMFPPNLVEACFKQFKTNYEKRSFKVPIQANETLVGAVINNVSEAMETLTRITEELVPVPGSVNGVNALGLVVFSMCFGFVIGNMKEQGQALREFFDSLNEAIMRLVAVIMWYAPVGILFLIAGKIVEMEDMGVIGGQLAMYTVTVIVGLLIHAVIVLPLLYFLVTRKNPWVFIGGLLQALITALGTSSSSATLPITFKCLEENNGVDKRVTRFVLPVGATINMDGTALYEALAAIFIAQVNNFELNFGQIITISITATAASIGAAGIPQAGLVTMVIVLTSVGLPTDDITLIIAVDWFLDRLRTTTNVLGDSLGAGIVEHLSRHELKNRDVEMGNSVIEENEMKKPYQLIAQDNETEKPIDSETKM
Experiment [3] addresses T1, Excitatory amino acid transporter 3 (Homo sapiens, UniProt P43005).
T1 sequence (P43005 whole entry): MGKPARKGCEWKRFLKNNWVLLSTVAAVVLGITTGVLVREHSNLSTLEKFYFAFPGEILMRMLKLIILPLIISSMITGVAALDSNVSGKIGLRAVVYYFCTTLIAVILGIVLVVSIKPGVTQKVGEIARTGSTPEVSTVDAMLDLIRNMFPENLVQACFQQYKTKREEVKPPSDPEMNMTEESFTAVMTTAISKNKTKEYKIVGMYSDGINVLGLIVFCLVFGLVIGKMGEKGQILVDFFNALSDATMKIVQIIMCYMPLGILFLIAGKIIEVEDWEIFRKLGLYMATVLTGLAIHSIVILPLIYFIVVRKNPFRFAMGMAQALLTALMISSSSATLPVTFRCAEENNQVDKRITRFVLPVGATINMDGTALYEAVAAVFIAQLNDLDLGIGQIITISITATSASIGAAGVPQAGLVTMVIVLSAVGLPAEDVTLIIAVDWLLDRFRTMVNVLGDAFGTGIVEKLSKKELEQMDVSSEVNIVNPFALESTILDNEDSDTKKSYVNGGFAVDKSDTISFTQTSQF
The experiment can be described thus: Inhibition of [3H]-D-aspartate uptake at human EAAT3 expressed in HEK293 cells after 6 mins by scintillation counting. In outline: as §1

In general, IC50 refers to the concentration needed to halve the response being measured. The low end stands for inhibition by little substance, the high end for a need for much substance.

As for `CCN(CC)c1ccc2c(C)c(-c3ccc(C4C5=C(CC(c6ccccc6)CC5=O)OC(=N)C4C#N)cc3)c(=O)oc2c1` (configuration not stated), the concentration for half-maximal inhibition (IC50) in experiment [1] was over 300 µM; in experiment [2] it was over 316 µM; in experiment [3], over 300 µM.

`COc1ccc2c(C)c(-c3ccc(C4C5=C(CC(c6ccccc6)CC5=O)OC(=N)C4C#N)cc3)c(=O)oc2c1` (configuration not stated): the IC50 in experiment [1] is over 300 µM; in experiment [2], over 316 µM; in experiment [3], over 300 µM.

Consider `CCN(CC)c1ccc2c(C3C4=C(CC(c5cccc6ccccc56)CC4=O)OC(=N)C3C#N)cc(=O)oc2c1` (configuration not stated), for which the IC50 in experiment [1] is over 300 µM; in experiment [2], over 316 µM; in experiment [3], over 300 µM.

With `COc1ccc2c(C3C4=C(CC(c5ccccc5)CC4=O)OC(=N)C3C#N)cc(=O)oc2c1` (configuration not stated), the half-inhibitory concentration (IC50) is over 300 µM in experiment [1], over 316 µM in experiment [2] and over 300 µM in experiment [3].
